Activity calls are given as the source filed them. The rule behind the calls is not given here.
How the values were obtained:
[1] = target: T1, Hypoxia inducible factors; HIF-1-alpha, HIF-2-alpha (Homo sapiens, UniProt Q16665+Q99814); experiment: Inhibition of hypoxia-induced HIF1 activation in human T47D cells by pTK-HRE3-luciferase reporter gene assay; format: cell-based
Summary of the method: (§1)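 T47D HIF-1 luciferase reporter under hypoxia (1% O2). Compounds supplied as 4 mM isopropanol stocks, final solvent under 0.75%. % inhibition = (1 − treated/induced light output) × 100. Concentration-response, one experiment in triplicate, mean ± SD.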

[2] = target: T1, Hypoxia inducible factors; HIF-1-alpha, HIF-2-alpha; experiment: Inhibition of hypoxia-induced HIF1 activation in human T47D cells at 30 uM by pTK-HRE3-luciferase reporter gene assay; format: cell-based; summary of the method: as §1
[3] = (§2) Inhibition of electron transport protein complex 1 in human T47D cells assessed as decrease in oxygen consumption by mitochondrial respiration assay; format: cell-based
Summary of the method: (§3)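 Oxygen consumption of intact T47D cells measured by an adapted isolated-mitochondria respiration method. Compounds tested at 1, 3, 10 and 30 μM. Three independent experiments, mean ± SD. One-way ANOVA with Bonferroni post hoc, p < 0.05.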

[4] = target: T1, Hypoxia inducible factors; HIF-1-alpha, HIF-2-alpha; experiment: Inhibition of 1,10-phenanthroline-induced HIF1 activation in human T47D cells at 10 uM by pTK-HRE3-luciferase reporter gene assay; format: cell-based
Summary of the method: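 T47D HIF-1 luciferase reporter; activation induced with 1,10-phenanthroline (10 μM). Compounds supplied as 4 mM isopropanol stocks, final solvent under 0.75%. % inhibition = (1 − treated/induced light output) × 100. Concentration-response, one experiment in triplicate, mean ± SD.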

T47D [5] = experiment: Inhibition of hypoxia-induced increase in VEGF production in human T47D cells at 30 uM after 16 hrs by ELISA; format: functional
Summary of the method: (§4)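 T47D cells held at 1% O2 for 16 h with compound at 10 or 30 μM. Secreted VEGF in conditioned medium measured by ELISA and normalized to total cell-lysate protein (micro BCA). One experiment in triplicate, mean ± SD. Compared with one-way ANOVA and Bonferroni post hoc.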

T47D [6] = experiment: Inhibition of hypoxia-induced increase in VEGF production in human T47D cells at 10 uM after 16 hrs by ELISA; format: functional, cell-based; summary of the method: as §4
T47D [7] = experiment: as §2; format: cell-based; summary of the method: as §3
T47D [8] = experiment: Inhibition of electron transport protein complex 1 in human T47D cells assessed as decrease in oxygen consumption at 10 uM by mitochondrial respiration assay; format: cell-based
Summary of the method: (§5)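 Digitonin-permeabilized T47D cells, O2 consumption. Malate/pyruvate starts complex I respiration. Rotenone, then succinate (complex II substrate), then antimycin A, then TMPD/ascorbate (complex IV substrates) added sequentially. Rotenone and antimycin A from ethanol stocks, final 1 μM.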

T47D [9] = experiment: Inhibition of electron transport protein complex 2 in human T47D cells assessed as decrease in oxygen consumption at 10 uM in presence of succinate by mitochondrial respiration assay; format: cell-based; summary of the method: as §5
T47D [10] = experiment: Inhibition of electron transport protein complex 3 in human T47D cells assessed as decrease in oxygen consumption at 10 uM in presence of succinate by mitochondrial respiration assay; format: cell-based; summary of the method: as §5
T47D [11] = experiment: Inhibition of electron transport protein complex 4 in human T47D cells assessed as decrease in oxygen consumption at 10 uM in presence of succinate by mitochondrial respiration assay; format: cell-based; summary of the method: as §5

SMILES | IC50 [1] | inhibition [2] | other results
CC(C)CCCCCCCCCCCCc1ccc(C=O)[nH]1 | 20 µM | – | –
N#CCCCCCCCCCCCCCCCCCCCCc1ccc(C=O)[nH]1 | – | < 50% | IC50 [3]: > 30 µM
CC(C)CCCCCCCCCCCCCc1ccc(C=O)[nH]1 | – | < 50% | –
CC/C=C\C/C=C\C/C=C\CCCCCCCc1ccc(C=O)[nH]1 | – | < 50% | –
CCCCCC/C=C\CCCCCCCCCc1ccc(C=O)[nH]1 | – | < 50% | –
CCCCCCCCCCCCCCCCc1ccc(C=O)[nH]1 | – | < 50% | –
CCCCCCCCCCCCCCCc1ccc(C=O)[nH]1 | – | < 50% | –
N#CCCCCCC/C=C\CCCCCCCCCCCCCc1ccc(C=O)[nH]1 | – | < 50% | –
N#CCCCCCCCCCCCCC/C=C\CCCCCCc1ccc(C=O)[nH]1 | – | < 50% | –
N#CCCCCCCCCCCCCCC/C=C\CCCCCCc1ccc(C=O)[nH]1 | – | < 50% | –
N#CCCCCCCCCCCCCCCCC/C=C\C/C=C\CCc1ccc(C=O)[nH]1 | – | < 50% | –
N#CCCCCCCCCCCCCCCCCCCCc1ccc(C=O)[nH]1 | – | < 50% | –
N#CCCCCCCCCCCCCCCCCCCc1ccc(C=O)[nH]1 | – | < 50% | –
CC/C=C\C/C=C\C/C=C\CCCCCCCCCCCc1ccc(C=O)[nH]1 [MYCALAZAL 3] | 20 µM | – | –
CCCCCCCCCCCCCCc1ccc(C=O)[nH]1 [MYCALAZAL 14] | 20 µM | – | –
CC(C)CCCCCCCCC/C=C\CCc1ccc(C=O)[nH]1 [MYCALAZAL 16] | 20 µM | – | –
CC(C)CCCCC/C=C\CCCCCCc1ccc(C=O)[nH]1 [MYCALAZAL 17] | 20 µM | – | –
CCC/C=C\C/C=C\CCCCCCCCCc1ccc(C=O)[nH]1 [MYCALAZAL 18] | 20 µM | – | –
CC/C=C\C/C=C\C/C=C\CCCCCCCCCc1ccc(C=O)[nH]1 [MYCALAZAL 20] | 20 µM | – | –
N#CCCCCCCCCCCCCCCCCCc1ccc(C=O)[nH]1 [MYCALENITRILE 1] | 10 µM | – | inhibition [4]: inactive
N#CCCCC/C=C\C/C=C\CCCCCCCCCCCCCCc1ccc(C=O)[nH]1 [MYCALENITRILE 5] | 10 µM | – | inhibition [4]: inactive
N#CCCCC/C=C\C/C=C\CCCCCCCCCCCCc1ccc(C=O)[nH]1 [MYCALENITRILE 7] | 8.6 µM | – | inhibition [4]: inactive; inhibition (T47D [5]): inactive; inhibition (T47D [6]): inactive; IC50 [3]: < 10 µM; Activity (T47D [7]): Dose-dependent effect; Activity (T47D [8]): Active; Activity (T47D [9]): inactive; Activity (T47D [10]): inactive; Activity (T47D [11]): inactive
N#CCCCCCC/C=C\CCCCCCCCCCCc1ccc(C=O)[nH]1 [MYCALENITRILE 8] | 10 µM | – | inhibition [4]: inactive
N#CCCCCCC/C=C\CCCCCCCCCCCCCCCc1ccc(C=O)[nH]1 [MYCALENITRILE 10] | – | < 50% | IC50 [3]: > 30 µM
N#CCCCCCCCCCCCCCCCc1ccc(C=O)[nH]1 [MYCALENITRILE 13] | 10 µM | – | inhibition [4]: inactive
N#CCCCC/C=C\C/C=C\CCCCCCCCCCc1ccc(C=O)[nH]1 [Mycalenitrile-6] | 7.8 µM | – | inhibition [4]: inactive; inhibition at 30 µM (T47D [5]): 50%; IC50 [3]: < 10 µM; Activity (T47D [7]): Dose-dependent effect; Activity (T47D [8]): Active; Activity (T47D [9]): inactive; Activity (T47D [10]): inactive; Activity (T47D [11]): inactive

— ChEMBL document CHEMBL1154374, “Lipophilic 2,5-disubstituted pyrroles from the marine sponge Mycale sp. inhibit mitochondrial respiration and HIF-1 activation” (J Nat Prod, 2009)
